Test results from ChEMBL document CHEMBL1158601, “Discovery of a novel series of CXCR3 antagonists” (Bioorg Med Chem Lett, 2010).
≈ marks a conversion by molar mass, not a printed value. Calls of active or inactive are those of the source. No cut-off for these calls is given here.

Key:
[1] = target: T1, C-X-C chemokine receptor type 5 (Homo sapiens) (UniProt P32302); assay: Antagonist activity at human CXCR5 expressed in mouse L1.2 cells assessed as inhibition of CXCL13-induced chemotaxis up to 10 uM after 4 hrs; assay type: functional, cell-based
T1 sequence (whole entry): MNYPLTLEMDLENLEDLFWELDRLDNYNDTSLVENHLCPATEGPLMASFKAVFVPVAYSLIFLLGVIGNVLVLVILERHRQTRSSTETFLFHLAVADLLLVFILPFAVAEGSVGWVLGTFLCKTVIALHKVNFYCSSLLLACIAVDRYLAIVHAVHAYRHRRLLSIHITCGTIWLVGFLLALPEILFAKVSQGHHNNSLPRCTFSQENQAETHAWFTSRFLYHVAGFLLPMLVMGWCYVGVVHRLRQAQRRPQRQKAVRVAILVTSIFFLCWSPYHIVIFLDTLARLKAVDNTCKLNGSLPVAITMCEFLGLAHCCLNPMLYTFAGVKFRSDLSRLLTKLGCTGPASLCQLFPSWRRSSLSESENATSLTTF
Method in brief: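 Counter-screen chemotaxis: CXCR5-overexpressing L1.2 cells stimulated with CXCL13, test compounds up to 10 µM.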

[2] = Intrinsic clearance in rat liver microsomes assessed per mg of protein; assay type: ADME, Microsome
Method in brief: (§1)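 Intrinsic clearance from stability in human and rat liver microsomes, expressed as µL/min/mg protein.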

[3] = Aqueous solubility at pH 7.4; assay type: physicochemical; settings: buffer
Method in brief: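 Aqueous solubility measured at pH 7.4.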

[4] = Intrinsic clearance in human liver microsomes assessed per mg of protein; assay type: ADME, Microsome; method in brief: as §1
[5] = Intrinsic clearance in mouse liver microsomes assessed per mg of protein; assay type: ADME, Microsome
[6] = Half life in mouse at 10 mg/kg, po; assay type: ADME, organism-based; design: dose 10 mg/kg, route oral; settings: in vivo
[7] = Bioavailability in mouse at 10 mg/kg, po; assay type: ADME, organism-based; settings: in vivo
[8] = Clearance in mouse at 0.2 mg/kg, iv; assay type: ADME, organism-based; design: dose 0.2 mg/kg, route intravenous; settings: in vivo
Mus musculus = assay: Clearance in mouse assessed as liver blood flow at 0.2 mg/kg, iv; assay type: ADME, organism-based; design: dose 0.2 mg/kg, route intravenous; settings: in vivo
[9] = Volume of distribution at steady state in mouse at 0.2 mg/kg, iv; assay type: ADME, organism-based; design: dose 0.2 mg/kg, route intravenous; settings: in vivo, read-out: Vdss
[10] = target: T2, C-X-C chemokine receptor type 3 (Homo sapiens, UniProt P49682); assay: Displacement of labeled ITAC from CXCR3
T2 sequence (P49682 whole entry): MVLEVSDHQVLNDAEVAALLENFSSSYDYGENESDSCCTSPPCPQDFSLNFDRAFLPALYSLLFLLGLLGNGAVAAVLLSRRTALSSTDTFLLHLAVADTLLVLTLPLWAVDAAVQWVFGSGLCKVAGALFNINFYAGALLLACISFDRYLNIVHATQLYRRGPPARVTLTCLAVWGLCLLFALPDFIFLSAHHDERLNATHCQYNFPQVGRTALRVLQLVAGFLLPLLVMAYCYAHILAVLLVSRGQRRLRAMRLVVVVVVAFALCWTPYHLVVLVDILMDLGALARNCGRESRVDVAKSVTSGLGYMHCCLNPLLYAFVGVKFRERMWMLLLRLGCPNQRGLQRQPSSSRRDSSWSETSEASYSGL

[11] = Nephelometric kinetic solubility in PBS; assay type: physicochemical
[12] = Apparent permeability across human Caco-2 cells; assay type: ADME, cell-based
[13] = Lipophilicity, log P of the compound; assay type: physicochemical; settings: octanol/water
[14] = target: T2, C-X-C chemokine receptor type 3; assay: Displacement of labeled IP10 from CXCR3
[15] = target: T3, C-X-C chemokine receptor type 3 (Homo sapiens) (UniProt P49682); assay: Antagonist activity at CXCR3 assessed as inhibition of ITAC-induced GTPgammaS binding; assay type: functional
T3 sequence (whole entry): T2 sequence (P49682 whole entry)

[16] = Chemical stability at pH 1; assay type: physicochemical; settings: buffer
[17] = target: T3, C-X-C chemokine receptor type 3 (Homo sapiens); assay: Antagonist activity at human CXCR3 expressed in mouse L1.2 cells assessed as inhibition of ITAC-induced chemotaxis after 4 hrs; assay type: functional, cell-based
[18] = target: T3, C-X-C chemokine receptor type 3 (Homo sapiens); assay: Antagonist activity at CXCR3 assessed as inhibition of IP10-induced GTPgammaS binding; assay type: functional

Structure (SMILES)	Activity [1]	microsomal CLint [2]	solubility [3]	further results
O=S(=O)(c1ccc(Cl)cc1)N(Cc1ccc(-c2nnn[nH]2)cc1)Cc1ccccn1	inactive	25 µL/min/mg	> 100 µM	microsomal CLint [4]: < 10 µL/min/mg
N#Cc1ccc(S(=O)(=O)N(Cc2ccc(-c3nnn[nH]3)cc2)Cc2ccccn2)cc1	inactive	–	> 100 µM	–
O=C(NC1(c2ccccc2)CC1)c1ccc(CN(Cc2ccccn2)S(=O)(=O)c2ccc(Cl)cc2)cc1	inactive	1260 µL/min/mg	< 10 µM	microsomal CLint [4]: 257 µL/min/mg
O=C(O)c1ccc(CN(Cc2ccccn2)S(=O)(=O)c2ccc(Cl)cc2)cc1F	inactive	–	–	–
N#Cc1ccc(S(=O)(=O)N(Cc2ccc(C(=O)NCC3CC3)cc2)Cc2ccccn2)cc1	inactive	–	< 10 µM	–
N#Cc1ccc(S(=O)(=O)N(Cc2ccc(-c3nnn[nH]3)c(F)c2)Cc2ccccc2F)cc1	inactive	–	> 100 µM	microsomal CLint [5]: 17 µL/min/mg; half-life [6]: 1 h; bioavailability [7]: 83%; clearance [8]: 28.3 mL/min/kg; Fraction of Liver Blood Flow (Mus musculus): 30%; Vd [9]: 1 L/kg
COc1cccc(CN(Cc2ccc(-c3nnn[nH]3)cc2)S(=O)(=O)c2ccc(Cl)cc2)c1	inactive	–	> 100 µM	–
CC(C)(C)c1nc(CCN(Cc2ccc(-c3nnn[nH]3)cc2)S(=O)(=O)c2ccc(Cl)cc2)no1	inactive	–	> 100 µM	–
O=C(NCC1CC1)c1ccc(CN(Cc2ccccc2)S(=O)(=O)c2ccc(Cl)cc2)cc1	inactive	–	< 10 µM	–
O=C(NCCc1cccc([N+](=O)[O-])c1)c1ccc(CN(Cc2ccccc2)S(=O)(=O)c2ccc(Cl)cc2)cc1	inactive	–	< 10 µM	–
N#Cc1ccc(S(=O)(=O)N(Cc2ccc(-c3nnn[nH]3)cc2)Cc2ccccc2F)cc1	inactive	67 µL/min/mg	> 100 µM	–
CC(=O)Nc1cccc(/C(C)=N\NC(=O)c2ccc(CN(Cc3ccccc3)S(=O)(=O)c3ccc(Cl)cc3)cc2)c1	–	219 µL/min/mg	–	Ki [10]: 211 nM; solubility kinetic [11]: 11.9 µM (≈ 7.01 µg/mL); Papp [12]: 0.1 ×10⁻⁶ cm/s; logP [13]: 4.8; Ki [14]: 348 nM; Activity [15]: 128 nM; Stability [16]: Unstable; Activity [17]: 1810 nM; Activity [18]: 99 nM; microsomal CLint [4]: 92 µL/min/mg
O=S(=O)(c1ccc(Cl)cc1)N(Cc1ccc(-c2nnn[nH]2)c(F)c1)Cc1ccccc1F	inactive	71 µL/min/mg	> 100 µM	microsomal CLint [4]: < 10 µL/min/mg
O=S(=O)(c1ccc(Cl)cc1)N(Cc1ccc(-c2nnn[nH]2)cc1)Cc1cccc(Cl)c1	inactive	–	> 100 µM	–
COc1ccc(CN(Cc2ccc(-c3nnn[nH]3)cc2)S(=O)(=O)c2ccc(Cl)cc2)cc1	inactive	–	> 100 µM	–
CCOc1ccc(S(=O)(=O)N(Cc2ccc(-c3nnn[nH]3)cc2)Cc2ccccn2)cc1	inactive	–	> 100 µM	–
N#Cc1ccc(S(=O)(=O)N(Cc2ccc(C(=O)O)c(F)c2)Cc2ccccn2)cc1	inactive	–	–	–
O=C(NCC1CC1)c1ccc(CN(Cc2cccc(Cl)c2)S(=O)(=O)c2ccc(Cl)cc2)cc1	inactive	–	< 10 µM	–

Second part, led by results:

Activity [1]	microsomal CLint [2]	solubility [3]	Structure (SMILES)	further results
inactive	–	> 100 µM	O=S(=O)(c1ccc(Cl)cc1)N(CCc1cc2ccccc2cn1)Cc1ccc(-c2nnn[nH]2)cc1	–
inactive	–	< 10 µM	O=C(NCC1CC1)c1ccc(CN(Cc2ccccc2)S(=O)(=O)c2ccc(OC(F)(F)F)cc2)cc1	–
inactive	507 µL/min/mg	< 10 µM	O=C(NC1(c2ccccc2)CC1)c1ccc(CN(Cc2ccccc2)S(=O)(=O)c2ccc(Cl)cc2)cc1	microsomal CLint [4]: 211 µL/min/mg
inactive	–	> 100 µM	O=S(=O)(c1ccc(Cl)cc1)N(Cc1ccc(Cl)cc1)Cc1ccc(-c2nnn[nH]2)cc1	–
inactive	538 µL/min/mg	< 10 µM	O=C(NCC1CC1)c1ccc(CN(Cc2ccccn2)S(=O)(=O)c2ccc(Cl)cc2)cc1	microsomal CLint [4]: 265 µL/min/mg
inactive	–	< 10 µM	CCOc1ccc(S(=O)(=O)N(Cc2ccccc2)Cc2ccc(C(=O)NCC3CC3)cc2)cc1	–
inactive	–	< 10 µM	O=C(NCc1cccc(Cl)c1)c1ccc(CN(Cc2ccccc2)S(=O)(=O)c2ccc(Cl)cc2)cc1	–
inactive	–	< 10 µM	O=C(NCc1cccs1)c1ccc(CN(Cc2ccccc2)S(=O)(=O)c2ccc(Cl)cc2)cc1	–
inactive	–	< 10 µM	COc1ccc(S(=O)(=O)N(Cc2ccc(C(=O)NCC3CC3)cc2)Cc2cccnc2)cc1	–
inactive	–	> 100 µM	O=S(=O)(c1ccc(Cl)cc1)N(Cc1ccc(-c2nnn[nH]2)cc1)Cc1ccccc1F	–
inactive	–	> 100 µM	O=S(=O)(c1ccc(Cl)cc1)N(Cc1ccc(-c2nnn[nH]2)c(F)c1)Cc1ccccn1	–
inactive	474 µL/min/mg	< 10 µM	N#Cc1ccc(S(=O)(=O)N(Cc2ccc(C(=O)NC3(c4ccccc4)CC3)cc2)Cc2ccccn2)cc1	microsomal CLint [4]: 435 µL/min/mg
inactive	–	> 100 µM	O=S(=O)(c1ccc(Cl)cc1)N(Cc1ccc(F)cc1)Cc1ccc(-c2nnn[nH]2)cc1	–
inactive	1700 µL/min/mg	< 10 µM	O=C(NC[C@@H]1CCCO1)c1ccc(CN(Cc2ccccc2)S(=O)(=O)c2ccc(Cl)cc2)cc1	microsomal CLint [4]: 490 µL/min/mg
inactive	–	< 10 µM	COc1ccc(S(=O)(=O)N(Cc2ccccc2)Cc2ccc(C(=O)NCC3CC3)cc2)cc1	–
inactive	–	< 10 µM	O=C(NCC1CC1)c1ccc(CN(Cc2ccccc2F)S(=O)(=O)c2ccc(Cl)cc2)cc1	–
inactive	< 10 µL/min/mg	–	O=C(O)c1ccc(CN(Cc2ccccc2F)S(=O)(=O)c2ccc(Cl)cc2)cc1F	–
inactive	1190 µL/min/mg	< 10 µM	O=C(NCc1cccc(Cl)c1)c1ccc(CN(Cc2ccccn2)S(=O)(=O)c2ccc(Cl)cc2)cc1	microsomal CLint [4]: 583 µL/min/mg
inactive	–	–	O=S(=O)(c1ccc(Cl)cc1)N(Cc1ccc(-c2nnc(O)o2)cc1)Cc1ccccn1	–
inactive	20 µL/min/mg	–	O=C(O)c1ccc(CN(Cc2ccccc2)S(=O)(=O)c2ccc(Cl)cc2)cc1	microsomal CLint [4]: < 10 µL/min/mg
inactive	–	< 10 µM	COc1ccc(S(=O)(=O)N(Cc2ccccc2)Cc2ccc(C(=O)NCc3ccccc3)cc2)cc1	–
inactive	–	–	COc1ccc(S(=O)(=O)N(Cc2ccccc2)Cc2ccc(C(=O)O)cc2)cc1	–
